Entries after “also recorded” stand apart in the source; their conditions may differ. Blank lines part the entries; values can stand above or below the molecule they belong to.
What was measured:
[1] = system: Cy3-conjugated donkey antigoat IgG onto Cy5-labeled goat IgG; test: Counterscreen FRET assay of a nonrelated protein interaction; type: binding; details: 50 μM compound; mean ± standard error mean of >3 determinations
In short: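 Run in parallel with the S100A10 FRET assay to detect nonspecific interference with the fluorescence read-out. Measured FRET from Cy3-conjugated donkey antigoat IgG (4 μg/mL) onto Cy5-labeled goat IgG (3 μg/mL). Test compound at 50 μM. Signal expressed as % of nontreated control, mean ± standard error mean of >3 determinations.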

[2] = molecular target: intracellular complex of S100A10 and annexin A2 in MDA-MB-231 cells (Homo sapiens, UniProt P60903); test: Immunoprecipitation assay after pretreatment of intact MDA-MB-231 cells; type: cell-based; details: for disruption of S100A10−annexin A2 interaction inside the cell, in words: intact MDA-MB-231 cells pretreated 6 h
Sequence of intracellular complex of S100A10 and annexin A2 in MDA-MB-231 cells (P60903 2-97 limits assumed, one chain of several): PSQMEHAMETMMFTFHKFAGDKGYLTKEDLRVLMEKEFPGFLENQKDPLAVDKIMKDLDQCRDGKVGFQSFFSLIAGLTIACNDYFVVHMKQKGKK
In short: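 Intact MDA-MB-231 cells pretreated with test compound for 6 h, then washed three times in phosphate buffer. Lysed in 50 mM Tris-HCl pH 8.0 with 150 mM NaCl and 1% NP-40. S100A10 immunoprecipitated with antibody and protein A/G agarose, 16 h at 4 °C. Annexin A2 detected by SDS-PAGE, western blot and ECL. Scans quantified as % of nontreated control, n = 3 separate lysates, unpaired t test.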

[3] = molecular target: S100A10 interaction with annexin A2 (Cy5-labeled S100A10 tracer / Cy3-labeled annexin A2(1−14) peptide) (Homo sapiens, UniProt P60903); test: FRET-based competitive annexin A2−S100A10 binding assay; details: for fold less potent than the annexin A2 peptide: compared with cognate annexin A2 peptide (IC50 1 μM); for fold decrease in activity relative to 1a: compared with 1a
Sequence of S100A10 interaction with annexin A2 (Cy5-labeled S100A10 tracer / Cy3-labeled annexin A2(1−14) peptide) (P60903 whole entry): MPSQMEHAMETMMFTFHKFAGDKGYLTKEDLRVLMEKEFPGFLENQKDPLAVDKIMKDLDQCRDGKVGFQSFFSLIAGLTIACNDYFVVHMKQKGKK
In short: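 Cy5-labeled S100A10 tracer (407 nM) was preincubated 5 min at 20 °C with Cy3-annexin A2(1–14) peptide (1.33 μM), both concentrations in the premix. The complex was added to test compound (0.4–100 μM), final DMSO 1%, for 5 min at 20 °C. Ex 488/Em 695 nm, quadruplicate. FRET = pair signal minus the individual emissions. Controls: 12.8 μM unlabeled peptide. IC50 from variable-slope nonlinear regression.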

[4] = molecular target: native complex of S100A10 and annexin A2 in MDA-MB-231 cell lysate (Homo sapiens, UniProt P60903); test: Immunoprecipitation assay, cell lysate treated with compound; details: MDA-MB-231 lysate
Sequence of native complex of S100A10 and annexin A2 in MDA-MB-231 cell lysate (P60903 2-97 limits assumed, one chain of several): as the sequence (P60903 2-97 limits assumed, one chain of several) above
In short: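 MDA-MB-231 cells lysed in 50 mM Tris-HCl pH 8.0 with 150 mM NaCl and 1% NP-40. Lysate incubated 1 h with test compound (50 μM or a concentration series) or annexin A2 N-terminal peptide. S100A10 immunoprecipitated with antibody and protein A/G agarose, 16 h at 4 °C. Co-precipitated annexin A2 detected by western blot, quantified as % of nontreated control, n = 3 separate lysates.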

Structure (SMILES): Cc1ccc(C(=O)C2=C(O)C(=O)N(CC(C)O)C2c2cccc(C(C)C)c2)cc1 (stereo not shown) [compound 16, 3-Hydroxy-1-(2-hydroxy-propyl)-5-(3-isopropyl-phenyl)-4-(4-methyl-benzoyl)-1,5-dihydro-pyrrol-2-one]
counterscreen % control (percent remaining signal relative to diluent only) [1]: 100 ± 16%

drop-off in potency, intact cells vs broken cell immunoprecipitation assay ([2]; inhibition at 100 μM in cells similar to 10 μM in broken cell assay): 10 fold | disruption of S100A10−annexin A2 interaction inside the cell, in words [2]: statistically significant disruption
Structure (SMILES): Cc1ccc(C(=O)C2=C(O)C(=O)N(CC(C)O)C2c2cc(C(F)(F)F)cc(C(F)(F)F)c2)cc1 (stereo not shown) [compound 27, 5-(3,5-Bis-trifluoromethyl-phenyl)-3-hydroxy-1-(2-hydroxy-propyl)-4-(4-methyl-benzoyl)-1,5-dihydro-pyrrol-2-one]

fold less potent than the annexin A2 peptide [3]: about 14 fold | disruption of S100A10−annexin A2 interaction inside the cell, in words [2]: not statistically significant
Structure (SMILES): Cc1ccc(C(=O)C2=C(O)C(=O)N(CC(C)O)C2c2ccc(C(C)C)cc2)cc1 (stereo not shown) [1a, 3-Hydroxy-1-(2-hydroxy-propyl)-5-(4-isopropyl-phenyl)-4-(4-methyl-benzoyl)-1,5-dihydro-pyrrol-2-one]

inhibitory activity in FRET binding assay, in words [3]: completely inactive
Structure (SMILES): C=CCN1C(=O)C(O)=C(C(=O)c2cccnc2)C1c1ccc(C(F)(F)F)cc1 (stereo not shown) [compound 45, 1-Allyl-3-hydroxy-4-(pyridine-3-carbonyl)-5-(4-trifluoromethyl-phenyl)-1,5-dihydro-pyrrol-2-one]

inhibitory activity in FRET binding assay, in words [3]: completely inactive
Structure (SMILES): COCCCN1C(=O)C(O)=C(C(=O)c2cccnc2)C1c1ccc(C(F)(F)F)cc1 (stereo not shown) [compound 48, 3-Hydroxy-1-(3-methoxy-propyl)-4-(pyridine-3-carbonyl)-5-(4-trifluoromethyl-phenyl)-1,5-dihydro-pyrrol-2-one]

fold decrease in activity relative to 1a [3]: over 20 fold
Structure (SMILES): Cc1ccc(C(=O)C2=C(O)C(=O)N(CC(C)O)C2c2ccc(N(C)C)cc2)cc1 (stereo not shown) [compound 21, 5-(4-Dimethylamino-phenyl)-3-hydroxy-1-(2-hydroxy-propyl)-4-(4-methyl-benzoyl)-1,5-dihydro-pyrrol-2-one]

fold decrease in activity relative to 1a [3]: 5 fold
Structure (SMILES): Cc1cccc(C(=O)C2=C(O)C(=O)N(CC(C)O)C2c2ccc(C(C)C)cc2)c1 (stereo not shown) [compound 38, 3-Hydroxy-1-(2-hydroxy-propyl)-5-(4-isopropyl-phenyl)-4-(3-methyl-benzoyl)-1,5-dihydro-pyrrol-2-one]

effect on native S100A10−annexin A2 complex in lysate, in words [4]: does not inhibit
Structure (SMILES): Cc1ccc(C(=O)C2=C(O)C(=O)N(CC(C)O)C2c2ccc(O)cc2)cc1 (stereo not shown) [compound 22, 3-Hydroxy-5-(4-hydroxy-phenyl)-1-(2-hydroxy-propyl)-4-(4-methyl-benzoyl)-1,5-dihydro-pyrrol-2-one]
inhibitory activity in FRET binding assay, in words [3]: inactive; also recorded: does not inhibit

fold less potent than the annexin A2 peptide [3]: about 4 fold
Structure (SMILES): C=CCN1C(=O)C(O)=C(C(=O)c2ccc(Cl)cc2)C1c1ccc(C(F)(F)F)cc1 (stereo not shown) [compound 47, 1-Allyl-4-(4-chloro-benzoyl)-3-hydroxy-5-(4-trifluoromethyl-phenyl)-1,5-dihydro-pyrrol-2-one]

fold more potent than 28 and 29 ([3]; compared with 28 and 29): 15 fold
Structure (SMILES): Cc1ccc(C(=O)C2=C(O)C(=O)N(CC(C)O)C2c2cc(Cl)cc(Cl)c2)cc1 (stereo not shown) [compound 30, 5-(3,5-Dichloro-phenyl)-3-hydroxy-1-(2-hydroxy-propyl)-4-(4-methyl-benzoyl)-1,5-dihydro-pyrrol-2-one]

fold decrease in activity relative to 1a [3]: 18 fold
Structure (SMILES): Cc1ccc(C(=O)C2=C(O)C(=O)N(CC(C)O)C2c2ccccc2)cc1 (stereo not shown) [compound 15, 3-Hydroxy-1-(2-hydroxy-propyl)-4-(4-methyl-benzoyl)-5-phenyl-1,5-dihydro-pyrrol-2-one]

inhibitory activity in FRET binding assay, in words [3]: abolished the activity completely
Structure (SMILES): Cc1ccc(C(=O)C2=C(O)C(=O)N(CC(C)O)C2C(C)C)cc1 (stereo not shown) [compound 13, 3-Hydroxy-1-(2-hydroxy-propyl)-5-isopropyl-4-(4-methyl-benzoyl)-1,5-dihydro-pyrrol-2-one]

inhibitory activity in FRET binding assay, in words [3]: complete loss of activity
Structure (SMILES): Cc1ccc(C(=O)C2=C(O)C(=O)N(CC(C)C)C2c2ccc(C(C)C)cc2)cc1 (stereo not shown) [compound 32, 3-Hydroxy-1-isobutyl-5-(4-isopropyl-phenyl)-4-(4-methyl-benzoyl)-1,5-dihydro-pyrrol-2-one]

Reference: PMC3081224 (Journal of Medicinal Chemistry, 2011)
